The TGI is how far tumour growth fell short of that in controls. A high value points to much slowing of growth.

The nature of assay [1]: Antitumor activity against mouse Ridgeway osteogenic sarcoma cells allografted in mouse at 1 to 2 mg/kg/day, ip. It is filed as functional. The settings on record: route intraperitoneal. Summed up:
(§1)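 Sulfate salts given ip on days 1-9 against ROS and GLS in mice; tumor growth scored as percent inhibition versus controls (+++ = 75-100%, ++ = 50-75%, ± = under 25%).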

The nature of assay [2]: Antitumor activity against mouse Gardner lymphosarcoma cell allografted in mouse at 1.0 to 2.0 mg/kg/day, ip. It is filed as functional. The following applies: route intraperitoneal. In short, it runs like this:
as §1

For `CC[C@]1(O)C[C@@H]2C[C@H](c3cc4c(cc3OC)N(C)[C@H]3[C@@](O)(C(=O)NN)[C@H](O)[C@]5(CC)C=CCN6CC[C@]43[C@@H]65)c3[nH]c4ccccc4c3CCN(C2)C1`, the TGI in assay [1] and in assay [2] was <25% in each case.

Values taken from ChEMBL document CHEMBL3272325, “Structure-activity relationships of dimeric Catharanthus alkaloids. 1. Deacetylvinblastine amide (vindesine) sulfate” (J Med Chem, 1978).
